In brackets after ≈: the same amount, converted by molar mass. Activity calls are given as the source filed them. The rule behind the calls is not given here.
Experiments:
[1] = molecular target: T1, Bromodomain-containing protein 4 (Homo sapiens, UniProt O60885)
[2] = molecular target: T1, Bromodomain-containing protein 4; remark: listed apart in the source
[3] = system: Bromodomain-containing protein 4 (Homo sapiens), O60885 [E151A]
[4] = system: Bromodomain-containing protein 4 (Homo sapiens), O60885 [E151A]; remark: listed apart in the source
[5] = molecular target: T1, Bromodomain-containing protein 4; remark: listed apart in the source
[6] = Half life in rat at 20 mg/kg, po; assay type: ADME, organism-based; conditions: in vivo
[7] = Aqueous solubility of the compound after 24 hrs by HPLC analysis; assay type: physicochemical; conditions: buffer
Procedure, shortened: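 Compound suspended in water and shaken 24 h at 25 °C, then centrifuged and filtered. Supernatant analyzed by C18 reverse-phase HPLC with one-point calibration against solutions of known concentration.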

Mus musculus [8] = test: Antiinflammatory activity in C57BL/6 mouse model of poly(I:C)-induced acute airway inflammation assessed as decrease in H3K122Ac accumulation in lung tissue at 10 mg/kg, po administered 1 day prior to poly(I:C) stimulation by immunofluorescence analysis; assay type: functional, organism-based
Procedure, shortened: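 Same mouse model: 10 mg/kg po one day before, plus a second dose with intranasal poly(I:C) (300 μg). Lungs collected one day later. H3K122Ac detected by immunofluorescence on paraffin lung sections and quantified as fold change in total fluorescence intensity.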

[9] = Half life in rat at 10 mg/kg, iv; assay type: ADME, organism-based; conditions: in vivo
Mus musculus [10] = test: Antiinflammatory activity in C57BL/6 mouse model of poly(I:C)-induced acute airway inflammation assessed as inhibition of neutrophilic inflammation around medium sized airways at 10 mg/kg, po administered 1 day prior to poly(I:C) stimulation by H and E staining based analysis; assay type: functional; parameters: scale not given: the % may be the effect or the level left
[11] = system: Bromodomain-containing protein 4 (Homo sapiens), O60885 [E151A]; remark: listed apart in the source
[12] = system: Bromodomain-containing protein 4 (Homo sapiens), O60885 [E151A]; remark: listed apart in the source
[13] = molecular target: Bromodomain-containing protein 3 (Homo sapiens, UniProt Q15059); test: Binding affinity BRD3 BD2 (unknown origin) incubated for 1 hr by TR-FRET assay
Sequence of Bromodomain-containing protein 3 (Q15059 whole entry): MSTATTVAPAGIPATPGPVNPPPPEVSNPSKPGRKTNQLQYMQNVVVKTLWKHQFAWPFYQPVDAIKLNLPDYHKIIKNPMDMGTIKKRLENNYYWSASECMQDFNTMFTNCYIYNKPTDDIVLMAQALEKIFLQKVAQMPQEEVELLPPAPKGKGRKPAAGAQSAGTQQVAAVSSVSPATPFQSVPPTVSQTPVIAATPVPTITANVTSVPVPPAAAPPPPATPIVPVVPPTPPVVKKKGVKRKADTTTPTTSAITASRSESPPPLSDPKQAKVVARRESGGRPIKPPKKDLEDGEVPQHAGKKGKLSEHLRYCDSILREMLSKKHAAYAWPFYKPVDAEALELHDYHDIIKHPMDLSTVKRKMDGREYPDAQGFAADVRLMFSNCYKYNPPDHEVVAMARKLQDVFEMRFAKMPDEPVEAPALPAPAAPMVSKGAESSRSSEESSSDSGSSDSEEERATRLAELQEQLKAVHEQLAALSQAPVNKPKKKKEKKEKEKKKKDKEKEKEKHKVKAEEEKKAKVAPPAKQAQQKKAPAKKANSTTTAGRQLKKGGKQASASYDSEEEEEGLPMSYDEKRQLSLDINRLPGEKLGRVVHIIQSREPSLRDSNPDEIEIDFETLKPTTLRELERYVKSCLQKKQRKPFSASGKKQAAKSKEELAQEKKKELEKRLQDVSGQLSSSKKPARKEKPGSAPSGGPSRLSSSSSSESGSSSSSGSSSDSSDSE

[14] = Cmax in rat at 10 mg/kg, iv; assay type: ADME, organism-based; parameters: route intravenous, dose 10 mg/kg; conditions: in vivo
[15] = Volume of distribution at steady state in rat at 10 mg/kg, iv; assay type: ADME, organism-based; conditions: in vivo, read-out: Vdss
[16] = molecular target: Bromodomain testis-specific protein (Homo sapiens, UniProt Q58F21); test: Binding affinity BRDT BD2 (unknown origin) incubated for 1 hr by TR-FRET assay
[17] = molecular target: T1, Bromodomain-containing protein 4; remark: listed apart in the source
[18] = molecular target: T1, Bromodomain-containing protein 4; test: Binding affinity to wild type human BRD4 BD1 (42 to168 residues) expressed in bacterial competent cells assessed as increase in thermal stability by thermal shift assay
CREB-binding protein = CREB-binding protein (Homo sapiens, UniProt Q92793); test: Binding affinity CBP (unknown origin) incubated for 1 hr by TR-FRET assay
Sequence of CREB-binding protein (Q92793 whole entry): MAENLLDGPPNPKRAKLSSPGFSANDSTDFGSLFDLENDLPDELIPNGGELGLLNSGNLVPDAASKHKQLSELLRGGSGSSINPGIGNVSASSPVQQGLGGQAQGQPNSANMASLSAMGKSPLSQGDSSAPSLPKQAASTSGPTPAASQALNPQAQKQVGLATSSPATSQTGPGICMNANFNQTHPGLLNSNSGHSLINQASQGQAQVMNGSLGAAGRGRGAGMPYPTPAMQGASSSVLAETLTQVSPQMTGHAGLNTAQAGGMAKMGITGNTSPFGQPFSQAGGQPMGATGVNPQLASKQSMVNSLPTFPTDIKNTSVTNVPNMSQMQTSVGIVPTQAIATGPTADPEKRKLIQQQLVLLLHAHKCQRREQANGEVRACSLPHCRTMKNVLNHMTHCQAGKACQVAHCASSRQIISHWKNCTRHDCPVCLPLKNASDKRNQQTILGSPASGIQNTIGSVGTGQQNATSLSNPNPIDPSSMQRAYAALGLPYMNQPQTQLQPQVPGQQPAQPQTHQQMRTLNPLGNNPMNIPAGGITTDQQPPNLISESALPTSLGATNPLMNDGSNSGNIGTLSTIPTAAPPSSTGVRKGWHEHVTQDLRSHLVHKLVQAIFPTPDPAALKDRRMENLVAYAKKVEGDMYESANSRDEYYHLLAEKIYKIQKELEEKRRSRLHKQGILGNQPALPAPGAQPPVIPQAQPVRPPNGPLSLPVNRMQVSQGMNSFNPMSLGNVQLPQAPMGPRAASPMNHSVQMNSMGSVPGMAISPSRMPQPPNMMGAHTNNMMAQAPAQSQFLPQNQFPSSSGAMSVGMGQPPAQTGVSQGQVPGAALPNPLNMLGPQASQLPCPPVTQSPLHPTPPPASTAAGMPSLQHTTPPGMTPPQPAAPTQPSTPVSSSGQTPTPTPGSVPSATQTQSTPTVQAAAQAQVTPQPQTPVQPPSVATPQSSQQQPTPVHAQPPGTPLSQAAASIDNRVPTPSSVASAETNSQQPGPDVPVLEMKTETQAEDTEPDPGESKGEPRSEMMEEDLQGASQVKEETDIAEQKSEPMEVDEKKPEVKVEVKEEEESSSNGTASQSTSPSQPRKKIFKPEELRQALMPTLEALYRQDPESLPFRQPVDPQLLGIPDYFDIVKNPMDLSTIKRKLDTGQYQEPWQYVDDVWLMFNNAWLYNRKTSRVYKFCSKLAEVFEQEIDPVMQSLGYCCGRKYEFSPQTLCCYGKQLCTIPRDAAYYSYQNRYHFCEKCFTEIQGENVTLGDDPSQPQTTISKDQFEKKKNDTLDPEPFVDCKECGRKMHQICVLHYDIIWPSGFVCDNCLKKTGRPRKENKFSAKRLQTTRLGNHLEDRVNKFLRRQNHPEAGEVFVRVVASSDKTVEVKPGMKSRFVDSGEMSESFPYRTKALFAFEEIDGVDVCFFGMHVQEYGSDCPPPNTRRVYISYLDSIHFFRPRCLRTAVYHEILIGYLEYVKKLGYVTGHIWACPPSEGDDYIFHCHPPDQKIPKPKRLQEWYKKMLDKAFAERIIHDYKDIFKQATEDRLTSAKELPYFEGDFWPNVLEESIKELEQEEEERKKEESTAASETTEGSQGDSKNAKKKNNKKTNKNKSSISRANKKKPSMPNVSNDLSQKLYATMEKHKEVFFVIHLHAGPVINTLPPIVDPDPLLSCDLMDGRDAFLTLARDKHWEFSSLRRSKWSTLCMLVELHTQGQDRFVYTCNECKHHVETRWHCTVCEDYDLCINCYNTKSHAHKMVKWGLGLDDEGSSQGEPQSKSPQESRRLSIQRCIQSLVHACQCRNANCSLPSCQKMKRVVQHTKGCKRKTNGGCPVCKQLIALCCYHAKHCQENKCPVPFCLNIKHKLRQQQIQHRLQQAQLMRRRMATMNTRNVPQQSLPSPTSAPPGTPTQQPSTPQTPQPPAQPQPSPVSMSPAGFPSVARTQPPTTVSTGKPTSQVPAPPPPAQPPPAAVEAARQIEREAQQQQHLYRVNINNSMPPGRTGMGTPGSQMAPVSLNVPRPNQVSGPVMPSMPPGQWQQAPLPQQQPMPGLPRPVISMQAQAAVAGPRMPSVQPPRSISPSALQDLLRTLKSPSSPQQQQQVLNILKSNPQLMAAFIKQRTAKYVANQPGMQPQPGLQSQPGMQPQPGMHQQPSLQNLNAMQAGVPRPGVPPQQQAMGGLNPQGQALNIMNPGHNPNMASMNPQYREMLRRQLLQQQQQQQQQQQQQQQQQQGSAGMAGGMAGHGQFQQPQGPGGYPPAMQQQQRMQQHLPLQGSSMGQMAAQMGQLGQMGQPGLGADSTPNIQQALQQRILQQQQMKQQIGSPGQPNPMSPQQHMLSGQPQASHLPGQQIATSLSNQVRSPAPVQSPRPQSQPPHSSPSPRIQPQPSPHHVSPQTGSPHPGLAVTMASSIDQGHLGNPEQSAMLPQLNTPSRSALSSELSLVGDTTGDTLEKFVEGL

[19] = molecular target: T1, Bromodomain-containing protein 4; remark: listed apart in the source
[20] = molecular target: T1, Bromodomain-containing protein 4; remark: listed apart in the source
[21] = system: Bromodomain-containing protein 4 (Homo sapiens), O60885 [E151A]; remark: listed apart in the source

In the case of O=C(Nc1ccc(C(F)(F)F)cc1)Nc1ccc(S(=O)(=O)N2CCC[C@H]2CN2CCOCC2)cc1, the ΔTm [1] is reported as 15.8 °C, the ΔTm [2] is reported as 0.7 °C and the ΔTm [3] is reported as 0.5 °C. It also gave a ΔTm [4] of 0.7 °C, a ΔTm [5] of 15.5 °C and a half-life [6] of 3.7 h. The solubility [7] was 3500 µg/mL (≈ 6.83 mM), the Activity (Mus musculus [8]) was “Active” and the half-life [9] was 2.5 h. It also gave an Activity (Mus musculus [10]) of 100%, a ΔTm [11] of 0.4 °C and a ΔTm [12] of 0.7 °C. It also gave an IC50 [13] of 2 µM, a Cmax [14] of 1920 ng/mL and a Vd [15] of 16 L/kg. The IC50 [16] was 1.9 µM, the ΔTm [17] was 0.8 °C and the Activity [18] was “Dose-Dependent Effect”. It also gave an IC50 (CREB-binding protein) greater than 10 µM, a ΔTm [19] of 4.5 °C and a ΔTm [20] of 15.7 °C. For the same compound, the ΔTm [21] was 0.5 °C.
